Test results taken from ChEMBL document CHEMBL4433212, “First-of-its-kind STARD3 Inhibitor: In Silico Identification and Biological Evaluation as Anticancer Agent” (ACS Med Chem Lett, 2019).
pIC50: −log10 of the molar value. Activity calls are given as the source filed them. The rule behind the calls is not given here.

Key:
[1] = target: T1, StAR-related lipid transfer protein 3 (Homo sapiens, UniProt Q14849); test: Inhibition of recombinant human His-tagged StAR-related lipid transfer protein 3 START domain expressed in Escherichia coli BL21(DE3) cells assessed as reduction of protein interaction with cholesterol using 3-hexanoyl-NBD Cholesterol as substrate incubated for 5 mins by competition binding fluorescent assay
T1 sequence (Q14849 whole entry): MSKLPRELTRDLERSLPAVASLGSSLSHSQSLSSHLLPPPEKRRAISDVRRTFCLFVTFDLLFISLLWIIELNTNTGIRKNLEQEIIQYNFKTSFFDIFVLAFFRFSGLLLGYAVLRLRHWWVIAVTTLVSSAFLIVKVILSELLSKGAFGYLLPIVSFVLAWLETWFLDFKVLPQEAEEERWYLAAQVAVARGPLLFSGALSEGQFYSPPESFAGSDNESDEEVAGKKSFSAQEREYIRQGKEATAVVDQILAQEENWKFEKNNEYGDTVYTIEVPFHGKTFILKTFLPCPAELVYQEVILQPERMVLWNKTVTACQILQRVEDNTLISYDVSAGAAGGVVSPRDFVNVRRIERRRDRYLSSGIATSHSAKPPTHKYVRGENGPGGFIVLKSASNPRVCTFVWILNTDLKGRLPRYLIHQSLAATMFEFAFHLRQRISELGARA
In short: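 Competition binding fluorescent assay of cholesterol binding to STARD3, adapted from Tsujishita and Hurley; STARD3 used at 5 μM, selected from a binding titration curve as giving 55.9% completely bound state; IC50 determined.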

MCF7 [2] = test: Antiproliferative activity against human MCF7 cells after 96 hrs by Cell Titer-Glo based luminescence assay; type: functional; conditions: MCF7, 96 h
MDA-MB-231 [3] = test: Antiproliferative activity against human MDA-MB-231 after 96 hrs by Cell Titer-Glo based luminescence assay; type: functional; conditions: MDA-MB-231, 96 h
HCT-116 [4] = test: Antiproliferative activity against human HCT116 cells after 96 hrs by Cell Titer-Glo based luminescence assay; type: functional; conditions: HCT-116, 96 h
MCF7 [5] = test: Anticlonogenic activity against human MCF7 cells assessed as reduction in cell proliferation after 10 days with replacement of medium for every 3 days by crystal violet staining based visual analysis; type: functional
In short: (§1)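 MCF7, MDA-MB-231 and HCT-116 cells treated with a range of inhibitor concentrations, grown until colonies became visible; colony forming efficiency scored by visual inspection.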

MDA-MB-231 [6] = test: Anticlonogenic activity against human MDA-MB-231 cells assessed as reduction in cell proliferation after 10 days with replacement of medium for every 3 days by crystal violet staining based visual analysis; type: functional; in short: as §1
HCT-116 [7] = test: Anticlonogenic activity against human HCT116 cells assessed as reduction in cell proliferation after 10 days with replacement of medium for every 3 days by crystal violet staining based visual analysis; type: functional; in short: as §1
[8] = target: T2, StAR-related lipid transfer protein 3 (Mus musculus) (UniProt Q61542); test: Induction of STARD3 degradation in cycloheximide treated mouse NIH/3T3 cells at 100 uM incubated for 24 hrs followed by addition of cycloheximide and measured after 12 hrs by Western blot analysis
T2 sequence (whole entry): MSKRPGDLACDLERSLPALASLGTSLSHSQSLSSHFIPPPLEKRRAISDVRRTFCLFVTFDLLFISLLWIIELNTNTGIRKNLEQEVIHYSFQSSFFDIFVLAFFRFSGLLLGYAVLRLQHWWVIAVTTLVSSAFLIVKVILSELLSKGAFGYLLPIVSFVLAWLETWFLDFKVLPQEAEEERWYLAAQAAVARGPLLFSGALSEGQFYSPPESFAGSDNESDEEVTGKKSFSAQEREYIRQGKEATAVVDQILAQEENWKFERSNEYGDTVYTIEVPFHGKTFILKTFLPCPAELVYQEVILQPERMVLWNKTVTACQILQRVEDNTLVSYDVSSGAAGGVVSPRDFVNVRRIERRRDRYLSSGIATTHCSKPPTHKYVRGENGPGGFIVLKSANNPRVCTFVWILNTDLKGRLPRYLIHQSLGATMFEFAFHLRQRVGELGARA
In short: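 NIH3T3 fibroblasts pretreated with 100 μM inhibitor for 24 h, then given cycloheximide 10 μg/mL and harvested at timed points (hours); STARD3 protein followed by Western blot to track degradation kinetics.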

NIH3T3 = test: Effect on STARD3 mRNA level in mouse NIH/3T3 cells at 0 to 100 uM incubated for 48 hrs by RT-PCR method; type: ADME, cell-based; conditions: nih3t3, 48 h
In short: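 NIH3T3 fibroblasts exposed to two inhibitor concentrations for 48 h; STARD3 mRNA level then measured.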

[9] = target: T3, StAR-related lipid transfer protein 3 (Homo sapiens) (UniProt Q14849); test: Inhibition of STARD3 in human MDA-MB-231 cells assessed as increase in FAK protein level at 100 uM incubated for 24 hrs by Western blot analysis; type: cell-based
T3 sequence (whole entry): T1 sequence (Q14849 whole entry)
In short: (§2)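 MDA-MB-231 cells treated with 100 μM inhibitor for 24 and 48 h; total FAK and pTyr397-FAK levels assessed by Western blot against untreated cells.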

[10] = target: T3, StAR-related lipid transfer protein 3 (Homo sapiens); test: Inhibition of STARD3 in human MDA-MB-231 cells assessed as increase in FAK protein level at 100 uM incubated for 48 hrs by Western blot analysis; type: cell-based; in short: as §2
[11] = target: T3, StAR-related lipid transfer protein 3 (Homo sapiens); test: Inhibition of STARD3 in human MDA-MB-231 cells assessed as increase in phosphorylated FAK protein level at Tyr397 residue at 100 uM incubated for 24 hrs by Western blot analysis; type: cell-based; in short: as §2
[12] = target: T3, StAR-related lipid transfer protein 3 (Homo sapiens); test: Inhibition of STARD3 in human MDA-MB-231 cells assessed as increase in phosphorylated FAK protein level at Tyr397 residue at 100 uM incubated for 48 hrs by Western blot analysis; type: cell-based; in short: as §2

For O=C(/C=C/c1ccccc1F)Nc1ccc(N2CCNC(=O)C2)c(Cl)c1, the pIC50 [1] was under 4.00.
O=c1nc(/C=C/c2ccc(O)c([N+](=O)[O-])c2)[nH]c2c1CCN(Cc1ccccc1)C2 was tested, and the pIC50 [1] was 4.46, the pIC50 (MCF7 [2]) was 3.98 and the pIC50 (MDA-MB-231 [3]) was 4.30. For the same compound, the pIC50 (HCT-116 [4]) was 4.15, the Activity (MCF7 [5]) was “Dose-dependent effect” and the Activity (MDA-MB-231 [6]) was “Dose-dependent effect”. For the same compound, the Activity (HCT-116 [7]) was “Dose-dependent effect”, the Activity [8] was “Active” and the Activity (NIH3T3) was “Non-Toxic”. For the same compound, the inhibition [9] was “Active”, the inhibition [10] was “Active” and the inhibition [11] was “Active”. The inhibition [12] was “Active”.
In the case of O=C1CN(c2ccc(NC(=O)c3csc(-c4cccc(Cl)c4)n3)cn2)CCN1, the pIC50 [1] was under 4.00.
For O=C(COC(=O)c1ccc(-c2ccc(O)cc2)cc1)NCc1ccc(F)cc1, the pIC50 [1] was under 4.00.
